Measured values from paper PMC10975593 (ACS Omega, 2024).
Where two headings read alike, the source gives them in different places.

Tests used:
[1] = biological target: PI3Kγ enzyme (Homo sapiens, UniProt P48736); assay: Adapta universal kinase assay, anti-PI3Kγ activity; type: biochemical
Procedure, shortened: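 Adapta ADP-detection TR-FRET immunoassay with test compound at 100 μM. The kinase reaction runs 60 min. It is then stopped by a detection solution of EDTA, europium-labelled anti-ADP antibody and Alexa Fluor 647-labelled ADP tracer. ADP formed displaces the tracer and lowers the TR-FRET signal. ADP formation is calculated from the emission ratio.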

[2] = tested on: Staphylococcus aureus; assay: Disc diffusion antimicrobial test; type: cell-based; conditions: Staphylococcus aureus, 24 h, read-out: zone of inhibition (diameter of inhibition)
Procedure, shortened: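 Disc diffusion on nutrient agar, test compound at 100 μg/mL with DMSO as solvent. Plates incubated at 37 °C for 24 h after inoculation, then zone of inhibition measured and compared with standards. Controls were DMSO, amoxicillin, ciprofloxacin and tetracycline.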

[3] = tested on: NCI 60 cell line panel; assay: NCI 60-cell line inhibition, range over panel; type: cell-based; conditions: Homo sapiens
[4] = tested on: BT-549; assay: NCI 60-cell line screen; type: cell-based, human
[5] = tested on: SF-539; assay: NCI 60-cell line screen; type: cell-based, human
Procedure, shortened: (§1)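 Test compounds were submitted to the National Cancer Institute and run under NCI's standard 60-cell-line protocols. Read-outs were taken from percent-growth versus log-concentration curves.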

[6] = tested on: SNB-75; assay: NCI 60-cell line screen; type: cell-based, human
Procedure, shortened: as §1

[7] = tested on: U251; assay: NCI 60-cell line screen; type: cell-based, human
Procedure, shortened: as §1

[8] = tested on: HCT-15; assay: NCI 60-cell line screen; type: cell-based, human
[9] = tested on: SW-620; assay: NCI 60-cell line screen; type: cell-based, human
Procedure, shortened: as §1

[10] = tested on: LOX IMVI; assay: NCI 60-cell line screen; type: cell-based, human
[11] = tested on: MALME-3M; assay: NCI 60-cell line screen; type: cell-based, human
[12] = tested on: A549/ATCC; assay: NCI 60-cell line screen; type: cell-based, human
[13] = tested on: HOP-62; assay: NCI 60-cell line screen; type: cell-based, human
[14] = tested on: HOP-92; assay: NCI 60-cell line screen; type: cell-based, human
[15] = tested on: NCI-H460; assay: NCI 60-cell line screen; type: cell-based, human
[16] = tested on: NCI-H522; assay: NCI 60-cell line screen; type: cell-based, human
[17] = tested on: OVCAR-8; assay: NCI 60-cell line screen; type: cell-based, human
Procedure, shortened: as §1

[18] = tested on: SK-OV-3; assay: NCI 60-cell line screen; type: cell-based, human
Procedure, shortened: as §1

[19] = tested on: PC-3; assay: NCI 60-cell line screen; type: cell-based, human
Procedure, shortened: as §1

[20] = tested on: A498; assay: NCI 60-cell line screen; type: cell-based, human
[21] = tested on: CAKI-1; assay: NCI 60-cell line screen; type: cell-based, human
[22] = tested on: SN12C; assay: NCI 60-cell line screen; type: cell-based, human
Procedure, shortened: as §1

[23] = tested on: HL-60(TB); assay: cells; conditions: Homo sapiens

Chain of PI3Kγ enzyme (P48736 whole entry): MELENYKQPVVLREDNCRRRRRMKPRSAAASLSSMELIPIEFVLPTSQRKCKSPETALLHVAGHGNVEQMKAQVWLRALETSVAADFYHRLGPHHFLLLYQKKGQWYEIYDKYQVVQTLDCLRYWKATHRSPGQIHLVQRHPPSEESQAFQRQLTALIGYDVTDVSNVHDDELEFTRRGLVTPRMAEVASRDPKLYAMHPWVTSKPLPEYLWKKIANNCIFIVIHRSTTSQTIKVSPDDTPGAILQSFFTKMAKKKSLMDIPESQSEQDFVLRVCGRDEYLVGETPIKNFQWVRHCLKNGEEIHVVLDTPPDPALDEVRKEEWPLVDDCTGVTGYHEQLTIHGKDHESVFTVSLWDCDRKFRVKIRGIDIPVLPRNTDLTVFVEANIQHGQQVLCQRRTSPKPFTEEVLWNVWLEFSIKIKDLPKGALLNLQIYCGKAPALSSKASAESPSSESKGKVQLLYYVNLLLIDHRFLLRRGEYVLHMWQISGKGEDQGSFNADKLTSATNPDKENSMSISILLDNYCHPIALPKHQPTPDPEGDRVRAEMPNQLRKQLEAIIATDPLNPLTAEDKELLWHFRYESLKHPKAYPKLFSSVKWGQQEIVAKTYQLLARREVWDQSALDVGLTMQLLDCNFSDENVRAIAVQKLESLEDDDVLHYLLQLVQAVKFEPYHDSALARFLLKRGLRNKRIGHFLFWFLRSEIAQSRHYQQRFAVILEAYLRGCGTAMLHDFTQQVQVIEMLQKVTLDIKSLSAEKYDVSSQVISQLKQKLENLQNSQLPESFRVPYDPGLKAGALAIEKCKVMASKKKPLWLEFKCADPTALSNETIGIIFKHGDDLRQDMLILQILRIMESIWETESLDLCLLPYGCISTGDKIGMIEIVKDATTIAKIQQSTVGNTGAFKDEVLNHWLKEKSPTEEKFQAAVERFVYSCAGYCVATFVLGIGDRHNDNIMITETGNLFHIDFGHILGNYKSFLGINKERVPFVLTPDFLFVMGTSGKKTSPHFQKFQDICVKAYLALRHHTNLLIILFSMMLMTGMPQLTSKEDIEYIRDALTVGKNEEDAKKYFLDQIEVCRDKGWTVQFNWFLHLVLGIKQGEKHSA

For O=C(CNc1ccc([N+](=O)[O-])cc1)Nc1nc2ccccc2s1 [OMS5, N-(1,3-benzothiazol-2-yl)-2-(4-nitroanilino)acetamide], the inhibition at 100 µM ([1]; read-out: % of inhibition (mean) against PI3Kγ enzyme) was 0%, the inhibition at 100 µM ([1]; read-out: % of inhibition against PI3Kγ enzyme, point 1) was 0% and the inhibition at 100 µM ([1]; read-out: % of inhibition against PI3Kγ enzyme, point 2) was 0%. It also gave a zone of inhibition at 100 µg/mL [2] of 0 mm, a GI50 ([3]; read-out: GI50, range over cell lines) of 360 to 2300 nM and an IC50 ([3]; read-out: IC50, range over cell lines) of 440 to 12000 nM. It also gave a TGI ([4]; BT-549, breast cancer) of 6500 nM, a GI50 ([4]; Homo sapiens, BT-549) of 2000 nM and an IC50 ([4]; Homo sapiens, BT-549) of 5400 nM. The CC50 ([4]; Homo sapiens, BT-549, read-out: LC50) was 27500 nM, the GI50 ([5]; Homo sapiens, SF-539) was 500 nM and the IC50 ([5]; Homo sapiens, SF-539) was 1400 nM. For the same compound, the CC50 ([5]; Homo sapiens, SF-539, read-out: LC50) was 6500 nM, the TGI ([5]; SF-539, CNS cancer) was 2100 nM and the GI50 ([6]; Homo sapiens, SNB-75) was 1400 nM. The IC50 ([6]; Homo sapiens, SNB-75) was 3000 nM, the CC50 ([6]; Homo sapiens, SNB-75, read-out: LC50) was 5900 nM and the TGI ([6]; SNB-75, CNS cancer) was 2900 nM. For the same compound, the GI50 ([7]; Homo sapiens, U-251) was 900 nM, the IC50 ([7]; Homo sapiens, U-251) was 1700 nM and the CC50 ([7]; Homo sapiens, U-251, read-out: LC50) was 41700 nM. The TGI ([7]; U251, CNS cancer) was 12000 nM, the TGI ([8]; HCT-15, colon cancer) was 3700 nM and the GI50 ([8]; Homo sapiens, HCT-15) was 500 nM. For the same compound, the IC50 ([8]; Homo sapiens, HCT-15) was 700 nM, the CC50 ([8]; Homo sapiens, HCT-15, read-out: LC50) was 28800 nM and the GI50 ([9]; Homo sapiens, SW-620) was 500 nM. For the same compound, the IC50 ([9]; Homo sapiens, SW-620) was 700 nM, the CC50 ([9]; Homo sapiens, SW-620, read-out: LC50) was 43700 nM and the TGI ([9]; SW-620, colon cancer) was 7200 nM. It also gave a GI50 ([10]; Homo sapiens) of 600 nM, an IC50 ([10]; Homo sapiens) of 1000 nM and a CC50 ([10]; Homo sapiens, read-out: LC50) of 8700 nM. It also gave a TGI ([10]; melanoma) of 2600 nM, a GI50 ([11]; Homo sapiens, Malme-3M) of 1100 nM and an IC50 ([11]; Homo sapiens, Malme-3M) of 2100 nM. It also gave a CC50 ([11]; Homo sapiens, Malme-3M, read-out: LC50) of 5000 nM, a TGI ([11]; MALME-3M, melanoma) of 2300 nM and a TGI ([12]; A549/ATCC, non-small cell lung cancer) of 28000 nM. The GI50 ([12]; Homo sapiens, A549) was 800 nM, the IC50 ([12]; Homo sapiens, A549) was 1500 nM and the CC50 ([12]; Homo sapiens, A549, read-out: LC50) was over 100000 nM. It also gave a TGI ([13]; HOP-62, non-small cell lung cancer) of 4900 nM, a GI50 ([13]; Homo sapiens, HOP-62) of 1200 nM and an IC50 ([13]; Homo sapiens, HOP-62) of 3000 nM. The CC50 ([13]; Homo sapiens, HOP-62, read-out: LC50) was 25100 nM, the TGI ([14]; HOP-92, non-small cell lung cancer) was 10000 nM and the GI50 ([14]; Homo sapiens, HOP-92) was 2300 nM. For the same compound, the IC50 ([14]; Homo sapiens, HOP-92) was 12000 nM, the CC50 ([14]; Homo sapiens, HOP-92, read-out: LC50) was 63100 nM and the GI50 ([15]; Homo sapiens, NCI-H460) was 400 nM. It also gave an IC50 ([15]; Homo sapiens, NCI-H460) of 500 nM, a CC50 ([15]; Homo sapiens, NCI-H460, read-out: LC50) of 39800 nM and a TGI ([15]; NCI-H460, non-small cell lung cancer) of 3300 nM. The GI50 ([16]; Homo sapiens, NCI-H522) was 700 nM, the IC50 ([16]; Homo sapiens, NCI-H522) was 2100 nM and the CC50 ([16]; Homo sapiens, NCI-H522, read-out: LC50) was 6300 nM. For the same compound, the TGI ([16]; NCI-H522, non-small cell lung cancer) was 2300 nM, the GI50 ([17]; Homo sapiens, OVCAR-8) was 600 nM and the IC50 ([17]; Homo sapiens, OVCAR-8) was 900 nM. For the same compound, the CC50 ([17]; Homo sapiens, OVCAR-8, read-out: LC50) was over 100000 nM, the TGI ([17]; OVCAR-8, ovarian cancer) was 22000 nM and the GI50 ([18]; Homo sapiens, SK-OV-3) was 1300 nM. It also gave an IC50 ([18]; Homo sapiens, SK-OV-3) of 5200 nM, a CC50 ([18]; Homo sapiens, SK-OV-3, read-out: LC50) of over 100000 nM and a TGI ([18]; SK-OV-3, ovarian cancer) of 6800 nM. For the same compound, the GI50 ([19]; Homo sapiens, PC-3) was 1600 nM, the IC50 ([19]; Homo sapiens, PC-3) was 2800 nM and the CC50 ([19]; Homo sapiens, PC-3, read-out: LC50) was over 100000 nM. It also gave a TGI ([19]; PC-3, prostate cancer) of 45000 nM, a TGI ([20]; A498, renal cancer) of 6500 nM and a GI50 ([20]; Homo sapiens, A498) of 1400 nM. It also gave an IC50 ([20]; Homo sapiens, A498) of 7200 nM, a CC50 ([20]; Homo sapiens, A498, read-out: LC50) of 28800 nM and a TGI ([21]; CAKI-1, renal cancer) of 9500 nM. For the same compound, the GI50 ([21]; Homo sapiens, CAKI-1) was 400 nM, the IC50 ([21]; Homo sapiens, CAKI-1) was 900 nM and the CC50 ([21]; Homo sapiens, CAKI-1, read-out: LC50) was 32400 nM. The GI50 ([22]; Homo sapiens) was 600 nM, the IC50 ([22]; Homo sapiens) was 1500 nM and the CC50 ([22]; Homo sapiens, read-out: LC50) was 57500 nM. The TGI ([22]; renal cancer) was 4900 nM, the GI50 ([23]; HL-60) was 800 nM and the IC50 ([23]; HL-60) was 2500 nM. The CC50 ([23]; HL-60, read-out: LC50) was over 100000 nM.
